Experimental data: article PMC6207247 (Clinical Pharmacology : Advances and Applications, 2018)
Entries after “also recorded” stand apart in the source; their conditions may differ.

What was measured:
[1] = patients with atrial fibrillation, population PK; cited from earlier work
[2] = tested on: clotting times and thrombin generation; assay: Time course of pharmacodynamic measures; type: in vivo, human
thrombin generation = assay: Ex vivo thrombin generation; type: in vivo, human; conditions: after apixaban administration, greatest change
In short: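 For thrombin generation, the same dosing design applied, with platelet-poor plasma (double centrifugation, 2,500 g, 4°C) sampled 3, 6, 12 and 24 h postdose. Thrombin over time came from cleavage of a slow-reacting fluorogenic substrate against a paired calibration sample. Lag time, time to peak, peak thrombin and endogenous thrombin potential were derived from the curve and summarised as % change from baseline by group, dose and time.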

clotting time (mPT) = assay: Modified prothrombin time; type: in vivo, human; conditions: 50 mg single dose, Japanese and Caucasian
clotting time (INR) = assay: International normalized ratio; type: in vivo, human; conditions: 50 mg dose, Japanese and Caucasian
clotting time (aPTT) = assay: Activated partial thromboplastin time; type: in vivo, human; conditions: 50 mg dose
[3] = Safety and tolerability assessment; type: in vivo, human; conditions: for bleeding time: same subject
In short: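 Subjects stayed in clinic ≥72 h per period and avoided alcohol, grapefruit, caffeine and fecal-occult-interfering foods up to Day 4. Safety was assessed by adverse-event review (MedDRA v8.1, by organ class, ethnic group and dose), vital signs, ECGs, physical exams, serum chemistry, liver function, blood counts, urinalysis, fecal occult blood and template-device bleeding time.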

[4] = Single-dose pharmacokinetics of apixaban in plasma and urine; type: in vivo, human; conditions: for dose proportionality of exposure: Japanese and Caucasian; for CL renal / half-life: male, human, oral; for CL renal: plasma and urine, renal clearance; for half-life: plasma

AUC values lower in Japanese than in Caucasian subjects ([4]; 50 mg dose): 20%–22% | point estimates and 95% CIs for dose proportionality parameter b ([4]; Cmax and AUC, both Japanese and Caucasian subjects, 2.5–50 mg): < 1 | dose proportionality of exposure ([4]; across the 2.5–50 mg dose range): less than proportional to dose | CL renal ([4]; Caucasian subjects, across doses): 13.3 mL/min | CL renal ([4]; Japanese subjects, across doses): 18.3 mL/min | half-life ([4]; mean T1/2 values across doses, Caucasian subjects, 2.5–50 mg): 8.9 to 16.1 h | half-life ([4]; mean T1/2 values across doses, Japanese subjects, 2.5–50 mg): 6.1 to 8.5 h | half-life ([4]; mean half-life, Caucasian subjects, across doses): ~13 h | half-life ([4]; mean half-life, Japanese subjects, across doses): ~8 h
Compound: COc1ccc(-n2nc(C(N)=O)c3c2C(=O)N(c2ccc(N4CCCCC4=O)cc2)CC3)cc1 [apixaban, 1-(4-methoxyphenyl)-7-oxo-6-(4-(2-oxopiperidin-1-yl)phenyl)-4,5,6,7-tetrahydro-1H-pyrazolo[3,4-c]pyridine-3-carboxamide]
apixaban clearance lower in Japanese patients compared to the overall population [1]: 15% | higher exposure corresponding to the lower clearance in Japanese patients [1]: 18% | duration of pharmacodynamic effects ([2]; 25 and 50 mg dose panels): > 24 h | time for which changes in TG parameters and mPT were evident ([2]; after apixaban administration): ≥ 12 h | time until changes in pharmacodynamic measures were evident ([2]; after apixaban administration, Japanese and Caucasian): ≤ 30 min | time to nearing baseline values of pharmacodynamic measures ([2]; doses ≤10 mg): 12 to 24 h | time of peak values of pharmacodynamic measures ([2]; postdose): approximately 3 h | ETP, decrease from baseline (thrombin generation): 49% | LAG, increase from baseline (up to) (thrombin generation): approximately 178% | PEAK, decrease from baseline (thrombin generation): 86% | TTP, increase from baseline (up to) (thrombin generation): ~142% | mPT, mean maximum increase from baseline (clotting time (mPT)): 226%–229% | INR, increase from baseline (clotting time (INR)): 50%–64% | aPTT, mean maximum increase from baseline (clotting time (aPTT)): ~ 25% | headache, number of subjects ([3]; Caucasian subjects who received apixaban): five | subjects reporting AEs ([3]; Caucasian subjects who received apixaban (11)): 91.7% | subjects reporting AEs ([3]; Japanese subjects who received apixaban (five)): 41.7% | intensity of reported AEs ([3]; all reported AEs): mild or moderate | safety and tolerability ([3]; ascending single oral doses 2.5–50 mg, Japanese and Caucasian healthy subjects): safe and well tolerated | changes in vital signs or ECGs ([3]; either group): no clinically relevant changes | bleeding time ([3]; 3.5 h after the 50 mg dose): 30 min | bleeding time ([3]; by 12 h after the 50 mg dose): 9 min | total number of AEs reported ([3]; subjects who received apixaban (12 Japanese, 12 Caucasian)): 32 | serious AEs or discontinuations due to AEs ([3]; whole study): no serious AEs or discontinuations due to AEs | dose proportionality of exposure ([4]; 2.5–10 mg dose range): increased the dose proportionally up to 10 mg; also recorded: increased in proportion to dose
